GASC1 inh – blocks human GASC-1 (KDM4C) demethylase activity. Q9H3R0. GST-KDM4C 2-372, H3K9me3 peptide, LANCE TR-FRET. inhibition, % at 12.5 µM. 0.15% of 96,000 active. AID 720574;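 active = mean replicate inhibition above about 25%, with at least 55% of replicates also reaching it, limit read from the data, passing the limit was not always enough; inconclusive = only one of those two conditions met; inactive = neither condition met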
Target sequence (Q9H3R0 2-372 limits assumed): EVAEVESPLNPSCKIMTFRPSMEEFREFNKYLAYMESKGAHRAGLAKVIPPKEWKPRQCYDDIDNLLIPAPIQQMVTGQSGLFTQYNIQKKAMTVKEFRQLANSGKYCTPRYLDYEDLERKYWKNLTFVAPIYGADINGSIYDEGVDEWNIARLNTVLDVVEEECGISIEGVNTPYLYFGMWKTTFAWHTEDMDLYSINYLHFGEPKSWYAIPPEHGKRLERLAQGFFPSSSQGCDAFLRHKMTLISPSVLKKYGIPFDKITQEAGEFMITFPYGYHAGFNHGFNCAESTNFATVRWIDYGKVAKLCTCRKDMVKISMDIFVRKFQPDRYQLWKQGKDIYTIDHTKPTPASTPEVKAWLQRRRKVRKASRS
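Material: GST-tagged GASC-1 (JMJD2C) catalytic fragment, aa 2-372 / Quantity: enzyme final amount 10 nM / Medium: HEPES buffer, pH 7.5, plus ascorbate / Doses: one test concentration per compound / Incubation: 30 min reaction, 60 min detection, RT / Measured by: LANCE TR-FRET / Read-out: inhibition from TR-FRET ratio decrease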
Tcruzi prolif – T. cruzi proliferation inhibition; T. cruzi beta-gal in NIH3T3, GalScreen luminescence, 90 h; inhibition, % at 8.34 µM; 5.9% of 77,000 active; AID 624255;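 active = mean inhibition above about 93%, with at least 55% of replicates each passing it, limit read from the data, passing the limit was not always enough; inconclusive = only one of those two conditions holds; inactive = neither condition holds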
Pf Dd2 inh – inhibitors of Plasmodium falciparum Dd2 growth | 2.3% of 94,000 active | activity change, % at 10 µM | AID 1159554 | P. falciparum Dd2 growth, SYBR Green, 72 h; active compounds read low; in the data active = activity change below about -80%; inconclusive = no clear call, values can overlap the other calls
IDH1 mut inh – inhibitors of human IDH1 R132H. 0.18% of 70,000 active. IDH1 R132H reductase, diaphorase/resazurin fluorescence, 60 min. inhibition, % at 10 µM; in the data active = inhibition above about 34%; inconclusive = no clear call, values can overlap the other calls; inactive = below about 11%
Hits are given with their value. Most compounds without a hit are left out; they make up all but 5.8% or so of the library.

What do the screens show for `C=CCNC(=O)c1c(NC(=O)C2COc3ccccc3O2)sc2c1CCCC2` (configuration not stated)?
IDH1 mut inh: inactive

How did COc1ccccc1C#Cc1ccc2c(c1)O[C@H](CN(C)Cc1cncnc1)[C@@H](C)CN([C@H](C)CO)S2(=O)=O do in these assays?
GASC1 inh: inactive; Tcruzi prolif: inactive; Pf Dd2 inh: inactive

How did Cc1nnc(SCC(=O)Nc2cccc3ccccc23)s1 do in these assays?
IDH1 mut inh: inactive

Results for Cn1c2c(c(=O)n(C)c1=O)CN(CC1CC1)CN2 ?
IDH1 mut inh: inactive

Results for C[C@@H]1CN([C@@H](C)CO)C(=O)c2cccc(NC(=O)CCCCCC(=O)Nc3ccccc3N)c2O[C@H]1CN(C)CC1CCCCC1 ?
GASC1 inh: inactive; Pf Dd2 inh: -89

How did Cc1noc(C)c1NC(=O)N(C)C[C@@H]1Oc2c(NC(=O)CCCCCC(=O)Nc3ccccc3N)cccc2C(=O)N([C@@H](C)CO)C[C@@H]1C do in these assays?
GASC1 inh: inactive; Pf Dd2 inh: inactive; IDH1 mut inh: inactive

What do the screens show for `COc1ccc2c3c([nH]c2c1)[C@H](CO)N(C(=O)Nc1ccc(F)cc1)CC31CN(Cc2cc(F)ccc2F)C1`?
GASC1 inh: inactive; Pf Dd2 inh: inactive

How did Cc1cc(NS(=O)(=O)c2ccc(Nc3nc(-c4ccc(O)cc4)cs3)cc2)no1 do in these assays?
IDH1 mut inh: 60

How did Cc1noc(C)c1-c1nc(CSc2n[nH]c(=O)n2C2CC2)no1 do in these assays?
IDH1 mut inh: inactive

How did COc1cccc(CN(C)C[C@H]2OCc3ccccc3-c3c(n(C)c4ccccc34)C(=O)N([C@H](C)CO)C[C@H]2C)c1 do in these assays?
GASC1 inh: inactive; Pf Dd2 inh: -88

What do the screens show for `O=C(Cc1ccccc1)N1CC(=O)N2[C@H](CO)[C@H](c3ccc(C#Cc4ccccc4)cc3)[C@H]2C1`?
GASC1 inh: inactive; Pf Dd2 inh: -84

How did O=C(C1CCCCC1)N1CC(=O)N2[C@H](CO)[C@@H](c3ccc(C#CCc4ccccc4)cc3)[C@@H]2C1 do in these assays?
GASC1 inh: inactive; Pf Dd2 inh: -83

How did O=C(CSc1nnnn1-c1ccccc1F)N1c2ccccc2Sc2ccc(Cl)cc21 do in these assays?
IDH1 mut inh: inactive

Results for COc1ccc(-c2ccc3c(c2)O[C@H](CN(C)C(C)=O)[C@@H](C)CN([C@H](C)CO)S3(=O)=O)cc1 ?
GASC1 inh: 56; Tcruzi prolif: inactive; Pf Dd2 inh: inactive; IDH1 mut inh: 54

How did C[C@@H]1CN([C@@H](C)CO)C(=O)c2cccc(NS(=O)(=O)c3ccc(Cl)cc3)c2O[C@@H]1CN(C)Cc1ccc(C(=O)Nc2ccccc2N)cc1 do in these assays?
GASC1 inh: inactive; Tcruzi prolif: inactive; Pf Dd2 inh: -92.3

What do the screens show for `C=C(C(=O)O)[C@@H]1CC[C@@]2(C)C=CC(=O)[C@@H](CCC3(O)C(=O)C=C[C@]4(C)CC[C@@H](C(=C)C(=O)O)C[C@@H]34)[C@@H]2C1` (some centres not stated)?
IDH1 mut inh: inactive

Results for COc1ccc2c3c(n(C)c2c1)[C@H](CO)NCC31CCN(CC2CCCC2)CC1 ?
GASC1 inh: inactive; Pf Dd2 inh: -86.2

Results for Cc1ccccc1-c1ccc2c(c1)O[C@@H](CN(C)Cc1ccncc1)[C@H](C)CN([C@H](C)CO)S2(=O)=O ?
GASC1 inh: inactive; Tcruzi prolif: inactive; Pf Dd2 inh: -88.0; IDH1 mut inh: inactive

Results for C[C@@H]1CN([C@H](C)CO)C(=O)c2cccc(NC(=O)c3ccncc3)c2O[C@H]1CN(C)CC1CC1 ?
GASC1 inh: inactive; Tcruzi prolif: inactive; Pf Dd2 inh: inactive; IDH1 mut inh: inactive

How did CN(C)CCCC[C@@H]1NC(=O)[C@H]2C[C@@H](C(=O)NCc3ccc(F)cc3)[C@@H](c3ccc(O)cc3)N2C1=O do in these assays?
IDH1 mut inh: 42.3

Results for C[C@H](CCC(=O)O)[C@H]1CCC2[C@@H]3CC[C@@H]4C[C@H](O)CC[C@]4(C)C3C=C[C@@]21C (some centres not stated) ?
IDH1 mut inh: inactive

What do the screens show for `CO[C@@H]1CN(C)C(=O)c2ccc(NC(=O)c3ccc(-c4ccccc4)cc3)cc2OC[C@H](C)NC[C@@H]1C`?
GASC1 inh: inactive; Tcruzi prolif: inactive; Pf Dd2 inh: inconclusive; IDH1 mut inh: inactive

Results for C[C@@H]1CN([C@@H](C)CO)C(=O)c2c(c3ccccc3n2C)-c2ccccc2CO[C@@H]1CN(C)Cc1cccc(F)c1 ?
GASC1 inh: inactive; Pf Dd2 inh: -86

How did C[C@@H]1CN([C@@H](C)CO)C(=O)c2cc(NS(=O)(=O)c3cccs3)ccc2O[C@@H](C)CCCCO[C@@H]1CN(C)C(=O)Nc1ccc(C(F)(F)F)cc1 do in these assays?
GASC1 inh: inactive; Pf Dd2 inh: -82; IDH1 mut inh: inactive

Results for C[C@@H]1CN([C@@H](C)CO)C(=O)c2cccc(NS(=O)(=O)c3ccccc3)c2O[C@H]1CN(C)Cc1ccc(-c2ccccc2)cc1 ?
GASC1 inh: inactive; Tcruzi prolif: inactive; Pf Dd2 inh: -84

Results for COc1cccc2cc(C(=O)CC3(O)C(=O)N(Cc4ccccc4)c4ccc(Br)cc43)c(=O)oc12 (configuration not stated) ?
IDH1 mut inh: inactive

What do the screens show for `C[C@@H]1CCCCO[C@H](CN(C)Cc2ccc(C(F)(F)F)cc2)[C@H](C)CN([C@H](C)CO)C(=O)c2cc(NC(=O)CCCN(C)C)ccc2O1`?
GASC1 inh: inactive; Tcruzi prolif: inactive; Pf Dd2 inh: -87

Results for CC(C)CC#Cc1ccc2c(c1)O[C@@H](CN(C)C(=O)NC(C)C)[C@H](C)CN([C@@H](C)CO)S2(=O)=O ?
GASC1 inh: inactive; Tcruzi prolif: inactive; Pf Dd2 inh: inactive; IDH1 mut inh: 36

Results for Cc1cccc(NC(=O)CCC(=O)O)c1 ?
IDH1 mut inh: inactive

How did CN1CCN(Cc2nc(N)nc(Nc3ccccc3)n2)CC1 do in these assays?
IDH1 mut inh: inactive

What do the screens show for `O=C(NCC[C@H]1CC[C@H](NC(=O)c2cccnc2)[C@H](CO)O1)Nc1ccc(F)cc1`?
GASC1 inh: 64.8; Tcruzi prolif: inactive; Pf Dd2 inh: inactive; IDH1 mut inh: 94.4

What do the screens show for `O=C(Cc1ccncc1)NCC[C@H]1CC[C@H](NC(=O)C2CCCC2)[C@H](CO)O1`?
GASC1 inh: 57.5; Pf Dd2 inh: inactive; IDH1 mut inh: 70.9

Results for C[C@@H]1CCCCO[C@@H](CN(C)C(=O)Nc2cccc3ccccc23)[C@@H](C)CN([C@@H](C)CO)C(=O)c2cc(NC(=O)Nc3cccc4ccccc34)ccc2O1 ?
GASC1 inh: inactive; Tcruzi prolif: inactive; Pf Dd2 inh: -83

What do the screens show for `COc1cccc(CNc2nc3ccccc3n2CCN2CCOCC2)c1O`?
IDH1 mut inh: inactive

Results for CCCN(C)C[C@@H]1OCCCC[C@H](C)Oc2ccc(NC(=O)Nc3cccc4ccccc34)cc2C(=O)N([C@H](C)CO)C[C@@H]1C ?
GASC1 inh: inactive; Pf Dd2 inh: -88; IDH1 mut inh: inactive

Screening results deposited in PubChem by Broad Institute.
